≈ marks a conversion by molar mass, not a printed value.

The subject of one experiment is Aspergillus fumigatus. The experiment is described as follows: Antifungal activity against Aspergillus fumigatus MTCC 3008 by broth microdilution method. Type of experiment: functional.
In the next experiment the test system is Plasmodium falciparum. The experiment is described as follows: Antimalarial activity against trophozoite stage of chloroquine-sensitive Plasmodium falciparum 3D7 infected in human erythrocytes after 48 hrs. The experiment is classed as functional, organism-based. The conditions noted are these: 3D7, 48 h. In a few lines: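 Parasites were kept in continuous culture in A+ human erythrocytes in RPMI with 10% human serum. Sorbitol-synchronized trophozoites at 1–2% parasitaemia and 2.5% haematocrit were exposed to serial dilutions (maximum 1 mg/ml; 0.02% final DMSO) for 48 h at 37 °C. Growth inhibition was measured; chloroquine and quinine served as positive controls. IC50 came from duplicate experiments.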

For experiment [1], the system named is Mycobacterium tuberculosis. The experiment in a line: Growth inhibition of Mycobacterium tuberculosis H37Rv at 6.25 ug/mL after 12 to 28 days relative to control. The experiment is classed as functional.
The next experiment concerns Streptococcus pneumoniae. The experiment in a line: Antibacterial activity against Streptococcus pneumoniae MTCC 1936 by broth microdilution method. Type of experiment: functional. In a few lines:
(§1)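 Broth microdilution per NCCLS, with serial dilutions in Mueller Hinton broth and DMSO as diluent. Tubes were incubated overnight at 37 °C. MIC was the lowest concentration giving no visible growth, with the control organism's MIC read to verify concentrations. Tubes without growth were subcultured overnight at 37 °C to judge bacteriostatic versus bactericidal action.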

For another experiment, the system named is Clostridium tetani. The experiment in a line: Antibacterial activity against Clostridium tetani MTCC 449 by broth microdilution method. Type of experiment: functional.
The next experiment concerns Candida albicans. The experiment in a line: Antifungal activity against Candida albicans MTCC 227 by broth microdilution method. Type of experiment: functional.
The next experiment relates to Escherichia coli. The experiment in a line: Antibacterial activity against Escherichia coli MTCC 443 by broth microdilution method. The experiment is classed as functional. In a few lines:
as §1

A further experiment concerns Salmonella typhi. The experiment is described as follows: Antibacterial activity against Salmonella typhi MTCC 98 by broth microdilution method. Particulars: Salmonella enterica. Type of experiment: functional, Salmonella enterica subsp. enterica serovar Typhi.
A further experiment relates to Bacillus subtilis. The experiment in a line: Antibacterial activity against Bacillus subtilis MTCC 441 by broth microdilution method. Type of experiment: functional. In a few lines: as §1
For another experiment, the system named is Vibrio cholerae. The experiment in a line: Antibacterial activity against Vibrio cholerae MTCC 3906 by broth microdilution method. Type of experiment: functional.

With `COc1ccc(NN2C(N)=C(C#N)C(c3cc4cc(C)ccc4nc3Cl)C3=C2CC(C)(C)CC3=O)cc1` (stereo not given), the MIC is over 1000 µg/mL in the experiment with Aspergillus fumigatus; 100 µg/mL (≈ 195 µM) against Streptococcus pneumoniae; 500 µg/mL (≈ 973 µM) with Clostridium tetani; over 1000 µg/mL against Candida albicans; 250 µg/mL (≈ 486 µM) in the experiment on Escherichia coli; 500 µg/mL (≈ 973 µM) against Salmonella typhi. For the same molecule, the results for the MIC with Bacillus subtilis and in the experiment with Vibrio cholerae were 200 µg/mL (≈ 389 µM) and 500 µg/mL (≈ 973 µM), respectively. In addition, the half-maximal inhibitory concentration (IC50) with Plasmodium falciparum turned out to be 0.54 µg/mL (≈ 1.05 µM). The inhibition at 6.25 µg/mL in experiment [1] is 3%.

Take `COc1ccc2nc(Cl)c(C3C(C#N)=C(N)N(Nc4ccc(C)cc4)C4=C3C(=O)CC(C)(C)C4)cc2c1` (stereo not given): the MIC was determined as 500 µg/mL (≈ 973 µM) against Aspergillus fumigatus; 200 µg/mL (≈ 389 µM) in the experiment with Streptococcus pneumoniae; 100 µg/mL (≈ 195 µM) against Clostridium tetani; 500 µg/mL (≈ 973 µM) against Candida albicans; 150 µg/mL (≈ 292 µM) in the experiment on Escherichia coli; 200 µg/mL (≈ 389 µM) in the experiment with Salmonella typhi. Further, the MIC against Bacillus subtilis and in the experiment with Vibrio cholerae was 200 µg/mL (≈ 389 µM) in each case. Further, 0.19 µg/mL (≈ 0.37 µM) corresponded to half-maximal inhibition in the experiment with Plasmodium falciparum (IC50). In [1], 6.25 µg/mL produced 50% inhibition.

With `CC1(C)CC(=O)C2=C(C1)N(Nc1ccc(F)cc1)C(N)=C(C#N)C2c1cc2ccccc2nc1Cl` (stereo not given), the MIC is 1000 µg/mL (≈ 2050 µM) with Aspergillus fumigatus; 500 µg/mL (≈ 1020 µM) against Streptococcus pneumoniae; 200 µg/mL (≈ 410 µM) in the experiment with Clostridium tetani; 1000 µg/mL (≈ 2050 µM) against Candida albicans; 200 µg/mL (≈ 410 µM) against Escherichia coli; 200 µg/mL (≈ 410 µM) in the experiment on Salmonella typhi. Besides, the results for the MIC in the experiment on Bacillus subtilis and against Vibrio cholerae were 500 µg/mL (≈ 1020 µM) and 200 µg/mL (≈ 410 µM), respectively. Moreover, in the experiment on Plasmodium falciparum, the midpoint of inhibition, the IC50, lay at 0.027 µg/mL (≈ 0.0553 µM). In addition, the inhibition at 6.25 µg/mL in experiment [1] is 62%.

Consider `Cc1ccc2nc(Cl)c(C3C(C#N)=C(N)N(Nc4ccc(F)cc4)C4=C3C(=O)CC(C)(C)C4)cc2c1` (stereo not given), for which the MIC in the experiment with Aspergillus fumigatus came out at 1000 µg/mL (≈ 1990 µM); in the experiment with Streptococcus pneumoniae, 250 µg/mL (≈ 498 µM); with Clostridium tetani, 200 µg/mL (≈ 398 µM); with Candida albicans, 1000 µg/mL (≈ 1990 µM); with Escherichia coli, 250 µg/mL (≈ 498 µM); against Salmonella typhi it was 250 µg/mL (≈ 498 µM). Also, the MIC in the experiment on Bacillus subtilis stood at 250 µg/mL (≈ 498 µM); in the experiment on Vibrio cholerae, 200 µg/mL (≈ 398 µM). In the experiment on Plasmodium falciparum, this molecule displayed an IC50 of 0.047 µg/mL (≈ 0.0936 µM). The inhibition at 6.25 µg/mL in [1] was found to be 33%.

As for `COc1ccc2nc(Cl)c(C3C(C#N)=C(N)N(Nc4ccc(Br)cc4)C4=C3C(=O)CC(C)(C)C4)cc2c1` (stereo not given), the MIC in the experiment on Aspergillus fumigatus is 500 µg/mL (≈ 864 µM); against Streptococcus pneumoniae it was 250 µg/mL (≈ 432 µM); with Clostridium tetani it was 200 µg/mL (≈ 345 µM); against Candida albicans, 1000 µg/mL (≈ 1730 µM); in the experiment on Escherichia coli, 200 µg/mL (≈ 345 µM); in the experiment on Salmonella typhi it was 125 µg/mL (≈ 216 µM). Moreover, the minimum inhibitory concentration (MIC) amounted to 250 µg/mL (≈ 432 µM) in the experiment on Bacillus subtilis and 200 µg/mL (≈ 345 µM) against Vibrio cholerae. The IC50 in the experiment on Plasmodium falciparum is 0.014 µg/mL (≈ 0.0242 µM). In [1], this molecule yielded an inhibition at 6.25 µg/mL of 17%.

Turning to `CC1(C)CC(=O)C2=C(C1)N(Nc1ccc(Br)cc1)C(N)=C(C#N)C2c1cc2cc(Cl)ccc2nc1Cl` (stereo not given), the MIC in the experiment with Aspergillus fumigatus was 500 µg/mL (≈ 857 µM); with Streptococcus pneumoniae it was 200 µg/mL (≈ 343 µM); in the experiment with Clostridium tetani, 250 µg/mL (≈ 429 µM); in the experiment with Candida albicans, 1000 µg/mL (≈ 1710 µM); in the experiment on Escherichia coli, 100 µg/mL (≈ 171 µM); in the experiment with Salmonella typhi, 250 µg/mL (≈ 429 µM). The MIC against Bacillus subtilis and in the experiment with Vibrio cholerae was 250 µg/mL (≈ 429 µM) throughout. The same molecule returned an IC50 in the experiment on Plasmodium falciparum of 0.08 µg/mL (≈ 0.137 µM). In addition, in experiment [1], the inhibition at 6.25 µg/mL was 85%.

In the case of `Cc1ccc(NN2C(N)=C(C#N)C(c3cc4ccccc4nc3Cl)C3=C2CC(C)(C)CC3=O)cc1` (stereo not given), the MIC in the experiment with Aspergillus fumigatus came out at 500 µg/mL (≈ 1030 µM); against Streptococcus pneumoniae it was 500 µg/mL (≈ 1030 µM); against Clostridium tetani it was 250 µg/mL (≈ 517 µM); in the experiment on Candida albicans it was 500 µg/mL (≈ 1030 µM); in the experiment on Escherichia coli, 200 µg/mL (≈ 413 µM); with Salmonella typhi it was 200 µg/mL (≈ 413 µM). The MIC against Bacillus subtilis and in the experiment on Vibrio cholerae was 250 µg/mL (≈ 517 µM) throughout. Besides, 0.005 µg/mL (≈ 0.0103 µM) corresponded to half-maximal inhibition in the experiment with Plasmodium falciparum (IC50). The molecule also displayed an inhibition at 6.25 µg/mL in experiment [1] of 8%.

Consider `Cc1ccc2nc(Cl)c(C3C(C#N)=C(N)N(Nc4ccc(Cl)cc4)C4=C3C(=O)CC(C)(C)C4)cc2c1` (stereo not given), for which the MIC was determined as 1000 µg/mL (≈ 1930 µM) against Aspergillus fumigatus; 250 µg/mL (≈ 482 µM) in the experiment with Streptococcus pneumoniae; 250 µg/mL (≈ 482 µM) against Clostridium tetani; 500 µg/mL (≈ 964 µM) against Candida albicans; 100 µg/mL (≈ 193 µM) against Escherichia coli; 200 µg/mL (≈ 386 µM) against Salmonella typhi. Besides, the values for the MIC with Bacillus subtilis and in the experiment on Vibrio cholerae were 500 µg/mL (≈ 964 µM) and 200 µg/mL (≈ 386 µM), respectively. Besides, the IC50 in the experiment on Plasmodium falciparum was found to be 0.008 µg/mL (≈ 0.0154 µM). For the same molecule, testing at 6.25 µg/mL in [1] gave an inhibition of 15%.

As to `Cc1ccc(NN2C(N)=C(C#N)C(c3cc4cc(Cl)ccc4nc3Cl)C3=C2CC(C)(C)CC3=O)cc1` (stereo not given), the minimum inhibitory concentration (MIC) with Aspergillus fumigatus is 500 µg/mL (≈ 964 µM); against Streptococcus pneumoniae, 500 µg/mL (≈ 964 µM); with Clostridium tetani, 250 µg/mL (≈ 482 µM); against Candida albicans, 500 µg/mL (≈ 964 µM); against Escherichia coli, 250 µg/mL (≈ 482 µM); against Salmonella typhi it was 250 µg/mL (≈ 482 µM). Also, the MIC in the experiment on Bacillus subtilis came out at 500 µg/mL (≈ 964 µM); against Vibrio cholerae, 250 µg/mL (≈ 482 µM). This molecule also had an IC50 with Plasmodium falciparum of 0.014 µg/mL (≈ 0.027 µM). In addition, 6.25 µg/mL produced 72% inhibition in [1].

The record behind these values is ChEMBL document CHEMBL2040757, “New N-arylamino biquinoline derivatives: synthesis, antimicrobial, antituberculosis, and antimalarial evaluation” (Eur J Med Chem, 2012).
